Source: the array DNA melting data of Ke et al. (doi:10.1101/2024.01.08.574731)

Legend:
[1] = melting temperature; fluorescence melt of hairpins on a sequencing array, two-state fit, raised by 9.35 °C to match UV melts; conditions: sodium 0.088 M
Method in brief: (§1)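 Hairpins were imaged by Cy3 fluorescence on a sequenced MiSeq flow cell with annealed Cy3 and quencher oligos, in 50 mM Na-HEPES pH 8.0, 25 mM NaCl, in 2.5 °C steps up to 60 °C. Bootstrapped two-state fits of normalised signals gave melting temperature and folding enthalpy. Four replicates were combined by inverse variance, and fitted temperatures were raised by 9.35 °C to match UV melts.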

[2] = folding enthalpy; higher = less favourable; fluorescence melt of hairpins on a sequencing array, two-state fit; conditions: sodium 0.088 M
Method in brief: as §1

Sequence | Tm [1] | folding enthalpy [2]
CGGGATCGGAAACGACCG (((..(((....)))))) | 40 °C | -22.6 kcal/mol
CGGGCCCGGAAACGGCCG (((..(((....)))))) | 50.3 °C | -13.3 kcal/mol
CGGGCGGAAACGCAACCG ((((((....)))..))) | 49.7 °C | -23.9 kcal/mol
CGGGCGGAAACGCACCG ((((((....))).))) | 60.4 °C | -16.9 kcal/mol
CGGGCGGAAACGCGTCCG ((((((....)))..))) | 53 °C | -23.9 kcal/mol
CGGGTGAAAACCCG (((((....))))) | 68.6 °C | -28.9 kcal/mol
CGGTACGGAAACGTCCCG (((.(((....))).))) | 46.6 °C | -25 kcal/mol
CGGTACGGAAACGTCCG (((.(((....)))))) | 47.7 °C | -20.9 kcal/mol
CGGTACGGAAACGTGCCG (((.(((....))).))) | 59.8 °C | -37.5 kcal/mol
CGGTCGGAAACGACTCCG ((((((....)))..))) | 33.9 °C | -13.3 kcal/mol
CGGTCGGAAACGATACCG ((((((....)))..))) | 41.2 °C | -26.9 kcal/mol
CGGTCTCGGAAACGACCG (((..(((....)))))) | 46.7 °C | -30 kcal/mol
CGGTTCGGAAACGAGCCG (((.(((....))).))) | 58.6 °C | -50.5 kcal/mol
CGGTTGAAAAACCG (((((....))))) | 56.2 °C | -29.6 kcal/mol
CGTACCGGAAACGGAACG (((.(((....))).))) | 50.7 °C | -30.7 kcal/mol
CGTACGAAAGTACG (((((....))))) | 68.9 °C | -26.7 kcal/mol
CGTACGGAAACGTTAACG ((((((....)))..))) | 37.3 °C | -16.7 kcal/mol
CGTAGCGGAAACGCACG (((.(((....)))))) | 53.1 °C | -22.2 kcal/mol
CGTATGCGGAAACGCACG (((..(((....)))))) | 40.7 °C | -9.53 kcal/mol
CGTCACGGAAACGTACG (((.(((....)))))) | 40 °C | -22.8 kcal/mol
CGTCAGAAATGACG (((((....))))) | 51.6 °C | -24.5 kcal/mol
CGTCCCCGGAAACGGACG (((..(((....)))))) | 42.2 °C | -21.1 kcal/mol
CGTCCGCGGAAACGCACG (((..(((....)))))) | 33.5 °C | -12 kcal/mol

Sequence | Tm [1] | folding enthalpy [2]
CGTCCGGAAACGGCAACG ((((((....)))..))) | 38.5 °C | -14.8 kcal/mol
CGTCCGGAAACGGGAACG ((((((....)))..))) | 38.9 °C | -22.5 kcal/mol
CGTCGCGGAAACGCAACG (((.(((....))).))) | 50.5 °C | -28.8 kcal/mol
CGTCGCGGAAACGCACG (((.(((....)))))) | 50.5 °C | -19.4 kcal/mol
CGTCGGAAACGACG (((((....))))) | 69.2 °C | -27.6 kcal/mol
CGTCGTCGGAAACGAACG (((..(((....)))))) | 48.8 °C | -24.9 kcal/mol
CGTCTACGGAAACGTACG (((..(((....)))))) | 31.5 °C | -11.6 kcal/mol
CGTGACCGGAAACGGACG (((..(((....)))))) | 36.2 °C | -15.7 kcal/mol
CGTGACGGAAACGTTACG (((.(((....))).))) | 52.2 °C | -29.3 kcal/mol
CGTGCGGAAACGCAAACG ((((((....)))..))) | 45.3 °C | -19.9 kcal/mol
CGTGCGGAAACGCAACG ((((((....))).))) | 53.9 °C | -27.5 kcal/mol
CGTGCGGAAACGCGACG ((((((....))).))) | 55.1 °C | -23.5 kcal/mol
CGTGCGGAAACGCTACG ((((((....))).))) | 50.6 °C | -27.6 kcal/mol
CGTGGCGGAAACGCGACG (((.(((....))).))) | 57.7 °C | -35.6 kcal/mol
CGTGGCGGAAACGCTACG (((.(((....))).))) | 59.6 °C | -33.8 kcal/mol
CGTGGGCGGAAACGCACG (((..(((....)))))) | 53.1 °C | -13.4 kcal/mol
CGTTAACGGAAACGTACG (((..(((....)))))) | 37 °C | -17.6 kcal/mol
CGTTACGGAAACGTGACG (((.(((....))).))) | 51.5 °C | -52.2 kcal/mol
CGTTCCGGAAACGGACG (((.(((....)))))) | 49.9 °C | -30.8 kcal/mol
CGTTCGCGGAAACGCACG (((..(((....)))))) | 40.4 °C | -13.6 kcal/mol
CGTTCGGAAACGAGCACG ((((((....)))..))) | 30.7 °C | -13.2 kcal/mol
CGTTCGGAAACGATCACG ((((((....)))..))) | 30.9 °C | -13.9 kcal/mol
CGTTCTCGGAAACGAACG (((..(((....)))))) | 35.8 °C | -19.2 kcal/mol

Sequence | Tm [1] | folding enthalpy [2]
CGTTGCGGAAACGCTACG (((.(((....))).))) | 56 °C | -33.4 kcal/mol
CGTTTTCGGAAACGAACG (((..(((....)))))) | 37 °C | -12.1 kcal/mol
CTACAGAAATGTAG (((((....))))) | 36.5 °C | -13.3 kcal/mol
CTACGGAAACGTAG (((((....))))) | 49.4 °C | -24.9 kcal/mol
CTATCGAAAGATAG (((((....))))) | 47.1 °C | -21.7 kcal/mol
CTGTGGAAACACAG (((((....))))) | 52.1 °C | -19.7 kcal/mol
CTGTTGAAAAACAG (((((....))))) | 42.3 °C | -23.7 kcal/mol
CTTTCGAAAGAAAG (((((....))))) | 47.3 °C | -19.3 kcal/mol
CTTTGGAAACAAAG (((((....))))) | 37.1 °C | -22.4 kcal/mol
CTTTTGAAAAAAAG (((((....))))) | 30.1 °C | -7.85 kcal/mol
GAAAAAGCGAAAGCTTTC (((..(((....)))))) | 33.2 °C | -12.1 kcal/mol
GAAAACCCGAAAGGGTTC (((..(((....)))))) | 39.8 °C | -8.48 kcal/mol
GAAAACGAAAGTTTCTTC ((((((....)))..))) | 46.6 °C | -35 kcal/mol
GAAAACGAAAGTTTTTTC ((((((....)))..))) | 38.9 °C | -20.7 kcal/mol
GAAAACGGAAACGTTTCC (.(((((....))))).) | 34.1 °C | -15.1 kcal/mol
GAAAACGGAAACGTTTTC (((((((....))))))) | 57.9 °C | -39.4 kcal/mol
GAAAATGCGAAAGCATTC (((..(((....)))))) | 32.7 °C | -10 kcal/mol
GAAAATGGAAACGTTTTC (((((.(....).))))) | 37.8 °C | -32.3 kcal/mol
GAAACACGAAAGTGCTTC (((.(((....))).))) | 43.8 °C | -22.5 kcal/mol
GAAACACGAAAGTGGTTC (((.(((....))).))) | 55 °C | -44.3 kcal/mol
GAAACAGCGAAAGCTTTC (((..(((....)))))) | 29.1 °C | -15.3 kcal/mol
GAAACAGGAAACCGTTTC (((((.(....).))))) | 35.8 °C | -24.3 kcal/mol
GAAACAGGAAACTGTTCC (.(((((....))))).) | 35.3 °C | -14.9 kcal/mol

Sequence | Tm [1] | folding enthalpy [2]
GAAACCCGAAAGGGATTC (((.(((....))).))) | 49.3 °C | -23.6 kcal/mol
GAAACCGAAAGGTACTTC ((((((....)))..))) | 34.6 °C | -17.8 kcal/mol
GAAACCGAAAGGTATTTC ((((((....)))..))) | 26.6 °C | -12.4 kcal/mol
GAAACCGAAAGGTCCTTC ((((((....)))..))) | 30.7 °C | -14.6 kcal/mol
GAAACGACGAAAGTCTTC (((..(((....)))))) | 29.5 °C | -9.41 kcal/mol
GAAACGCCGAAAGGCTTC (((..(((....)))))) | 23.1 °C | -7.92 kcal/mol
GAAACGCGAAAGCGTTC (((.(((....)))))) | 50.6 °C | -8.94 kcal/mol
GAAACGGGAAACCATTTC ((((.((....)).)))) | 28.8 °C | -21.5 kcal/mol
GAAACGGGAAACCGTTTC (((((((....))))))) | 60.3 °C | -50.9 kcal/mol
GAAAGACCGAAAGGTTTC (((..(((....)))))) | 28.8 °C | -11.5 kcal/mol
GAAAGACGAAAGTCATTC (((.(((....))).))) | 38.2 °C | -21.1 kcal/mol
GAAAGACGAAAGTCTTC (((.(((....)))))) | 44.3 °C | -12.6 kcal/mol
GAAAGCGAAAGCTAATTC ((((((....)))..))) | 28.8 °C | -8.31 kcal/mol
GAAAGCGAAAGCTCTTTC ((((((....)))..))) | 38.2 °C | -16.7 kcal/mol
GAAAGCGAAAGCTTTTTC ((((((....)))..))) | 49 °C | -14.2 kcal/mol
GAAAGCGGAAACGCTCTC ((.((((....)))).)) | 35 °C | -12.3 kcal/mol
GAAAGGCCGAAAGGCTTC (((..(((....)))))) | 28.5 °C | -8.26 kcal/mol
GAAAGGCGAAAGCCGTTC (((.(((....))).))) | 46.7 °C | -11.9 kcal/mol
GAAAGGGAAACCTTTC ((((((....)))))) | 47 °C | -30 kcal/mol
GAAAGGGGAAACCCTTTC (((((((....))))))) | 54.8 °C | -47 kcal/mol
GAAAGTGAAAACTTTC ((((((....)))))) | 47.7 °C | -27.2 kcal/mol
GAAAGTGGAAACACTTTC (((((((....))))))) | 56.8 °C | -36.1 kcal/mol
GAAAGTGGAAACATTTTC ((((.((....)).)))) | 32.1 °C | -27.4 kcal/mol
